We go through 4 molecules from publication PMC2172688 (The Journal of Cell Biology, 2003).

Assay [1] deals with GST fusion of a 10-amino acid peptide spanning the PTAP motif of human Tsg101 (human). The assay can be described thus: SPR.
For assay [2], the target named is GST fusion of a 10-amino acid peptide spanning the PTAP motif of HIV-1 NL4-3 Gag (HIV-1 NL4-3). The assay can be described thus: SPR.
Assay [3] deals with GST fusion of a 10-amino acid peptide spanning the PSAP motif of human Hrs (human). The experiment in a line: SPR.
The target in assay [4] is T1, Tsg101 UEV domain (Homo sapiens, UniProt Q99816).
T1 sequence (Q99816 2-145 limits assumed): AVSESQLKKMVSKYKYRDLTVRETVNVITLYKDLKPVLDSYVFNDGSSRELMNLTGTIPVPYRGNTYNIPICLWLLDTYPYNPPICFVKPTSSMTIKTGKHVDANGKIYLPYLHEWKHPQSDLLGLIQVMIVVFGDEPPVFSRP
The assay can be described thus: BIAcore biosensor binding of Tsg101 UEV to immobilized GST–peptide fusions. To be noted: relative to HIV-1 PTAP peptide. Put shortly:
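Purified recombinant Tsg101 UEV domain was flowed over immobilized GST fusions of 10-amino-acid peptides spanning the central P(S/T)AP motifs of HIV-1 NL4–3 Gag, Tsg101 and Hrs. A mutant Gag PTAP peptide served as negative control. Binding was recorded at a range of UEV concentrations, and binding isotherms were plotted against concentration.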

Assay [5] concerns the target T2, Tsg101–Gal4p binding domain fusion, full-length wild-type Tsg101 (human, UniProt Q99816 1-390).
T2 sequence (looked up): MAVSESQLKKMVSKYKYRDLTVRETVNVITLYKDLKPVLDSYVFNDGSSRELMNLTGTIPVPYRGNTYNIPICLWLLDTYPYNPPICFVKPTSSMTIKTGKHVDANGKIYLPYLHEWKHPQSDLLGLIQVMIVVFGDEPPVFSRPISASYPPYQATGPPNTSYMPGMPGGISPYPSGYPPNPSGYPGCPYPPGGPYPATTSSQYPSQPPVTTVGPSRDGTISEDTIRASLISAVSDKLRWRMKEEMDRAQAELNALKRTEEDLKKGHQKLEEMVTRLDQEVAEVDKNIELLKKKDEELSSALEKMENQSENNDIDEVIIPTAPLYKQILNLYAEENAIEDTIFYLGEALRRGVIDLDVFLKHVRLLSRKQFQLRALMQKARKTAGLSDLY
The assay can be described thus: two-hybrid.

For “Tsg101 UEV domain (NH2-terminal ubiquitin E2 variant domain of Tsg101) (from UniProt Q99816 2-145) (domain or fragment)”, the results for the fold weaker binding affinity than for the HIV-1 PTAP peptide in assay [1] and in assay [3] were 4 fold and 7 fold, respectively. This molecule showed a Kd in assay [2] of 21 µM.
As to SPTPSAPVPL [Hrs SPTPSAPVPL], in assay [4], the “binding affinity weaker than Tsg101 UEV binding to the HIV-1 PTAP peptide” value was “sevenfold”.
As for VIIPTAPLYK [Tsg101 VIIPTAPLYK], in assay [4], the “binding affinity weaker than Tsg101 UEV binding to the HIV-1 PTAP peptide” value is recorded as “fourfold”.

B1: Hrs^ΔPSAP, Gal4p activation domain fusion (alanine substitution of the Hrs 348PSAP351 sequence) (natural protein, human, UniProt O14964 1-777, looked up)
chain: MGRGSGTFERLLDKATSQLLLETDWESILQICDLIRQGDTQAKYAVNSIKKKVNDKNPHVALYALEVMESVVKNCGQTVHDEVANKQTMEELKDLLKRQVEVNVRNKILYLIQAWAHAFRNEPKYKVVQDTYQIMKVEGHVFPEFKESDAMFAAERAPDWVDAEECHRCRVQFGVMTRKHHCRACGQIFCGKCSSKYSTIPKFGIEKEVRVCEPCYEQLNRKAEGKATSTTELPPEYLTSPLSQQSQLPPKRDETALQEEEELQLALALSQSEAEEKERLRQKSTYTSYPKAEPMPSASSAPPASSLYSSPVNSSAPLAEDIDPELARYLNRNYWEKKQEEARKSPTAAAAVPLTEPAAQPGEGHAAPTNVVENPLPETDSQPIPPSGGPFSEPQFHNGESEESHEQFLKALQNAVTTFVNRMKSNHMRGRSITNDSAVLSLFQSINGMHPQLLELLNQLDERRLYYEGLQDKLAQIRDARGALSALREEHREKLRRAAEEAERQRQIQLAQKLEIMRQKKQEYLEVQRQLAIQRLQEQEKERQMRLEQQKQTVQMRAQMPAFPLPYAQLQAMPAAGGVLYQPSGPASFPSTFSPAGSVEGSPMHGVYMSQPAPAAGPYPSMPSTAADPSMVSAYMYPAGATGAQAAPQAQAGPTASPAYSSYQPTPTAGYQNVASQAPQSLPAISQPPQSSTMGYMGSQSVSMGYQPYNMQNLMTTLPSQDASLPPQQPYIAGQQPMYQQMAPSGGPPQQQPPVAQQPQAQGPPAQGSEAQLISFD
As for B1, the “fold reduction of binding against wild-type Hrs” value in assay [5] is roughly 2 fold.
